Results from PubChem BioAssay.
A number with no mark means an inactive call. Records with an inconclusive call do not appear. The source made the active and inactive calls.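 The calls were made as follows, unless noted: active = inhibition over a set limit, the all-compound mean plus 3 SD, in both replicate runs; inconclusive = over that limit in just one replicate run; inactive = at or under that limit in both runs.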

Legend:
[1] = S. cerevisiae growth inhibition in permissive medium (OD615), pilot counter-assay for S. cerevisiae lifespan shortening project, permissive growth control (AID 705;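 active = growth inhibition above 25% in both replicates, a cutoff set 3 SD above the mean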); details: OD615, 24 h, at 10 µM, hits give high values
In short: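 System: Engineered DeaD yeast | Buffer or medium: SC raffinose/galactose permissive medium | Doses: 10 µM single dose, 0.25% DMSO | Times: 24 h exposure, 30 °C | Measured by: OD615 turbidity read | Read-out: Yeast growth inhibition indicated by reduced 24 h OD615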

[2] = S. cerevisiae growth inhibition in restrictive medium, OD615, pilot screen, restrictive growth control, yeast lifespan reduction project (AID 706;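 active = growth inhibition above a set limit, 3 SD over mean compound inhibition, in both replicates, cut at about 43% in these data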;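 also: modified DeaD lifespan yeast strain shifted to restrictive glucose medium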); details: OD615, 48 h, at 10 µM, hits give high values
In short: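 Assay system: engineered S. cerevisiae DeaD strain; Buffer or medium: CSMM-D glucose medium; Dosing: 10 µM compound, 0.25% DMSO; Times: cell pre-growth 4 h, compound exposure 48 h, 30 °C; Detection: absorbance (optical density) measured at 615 nm.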

[3] = doxorubicin toxicity protection in MRP-1 cells – H69AR cells, CellTiter-Glo, duplicate, MRP-1 activator project, pilot screen (AID 807;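 active = viability increase at or above a cutoff of the median across tested compounds plus 3 SD, cut at about 8.5% in these data, passing the limit was not always enough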;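 also: compound pretreatment 18-22 h then 72 h combined with doxorubicin; 0% = doxorubicin alone and 100% = vehicle without doxorubicin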); details: H69AR viability with doxorubicin, CellTiter-Glo luminescence; at 10 µM; hits give high values
[4] = viability of HCT116 without oncogenic beta-catenin – human colon tumor cells, pilot screen (AID 823;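 active = cell viability at or below a set limit in both duplicate runs, the limit being the all-compound median minus 4 SD, cut at about 23% in these data, passing the limit was not always enough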;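 also: 0% = wells killed by 20 µM Hyamine and 100% = untreated DMSO cell wells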); details: HCT116 beta-catenin knockout viability, CellTiter-Glo, 60 h; at 10 µM; hits give low values
[5] = viability of PTEN-null HCT116 cells – cell-based, HCT116 clonal line, CellTiter-Glo, pilot screen (AID 824;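 active = viability at or below 27.92% in each of two runs, the all-compound median minus 4 SD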;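 also: 0% = 20 µM Hyamine control and 100% = vehicle cell control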); details: HCT116 PTEN-deleted viability, 60 h, at 10 µM, hits give low values
[6] = RAM pathway blockade in budding yeast – dse1pr::URA3 reporter, 5-FOA selection, pilot screen (AID 869);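 also: 0% = DMSO wells with no growth and 100% = 10 µM 1-NA-PP1 with full growth; RAM network block rescues cells from 5-FOA so hits raise OD615 growth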; details: S. cerevisiae dse1pr::URA3 5-FOA growth, OD615, 2 d; at 10 µM; hits give high values; strain carries analog-sensitive mutant Cbk1 kinase
[7] = RAM signaling pathway blockade in yeast – S. cerevisiae, Pdr1DBD-CYC8 efflux-inhibited sensitized strain, primary screen (AID 1298;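 active = RAM network inhibition above 8.4% in each of two replicates, 3 SD over the compound average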;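 also: 0% = DMSO untreated cells without growth and 100% = 10 µM 1-NA-PP1 full growth; higher means more yeast growth rescued from 5-FOA killing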); details: S. cerevisiae cbk1-as DSE1-URA3 strain, 5-FOA growth OD615, 2 d; at 50 µM; hits give high values

Compound	growth inhibition [1]	growth inhibition [2]	viability increase [3]	viability [4]	viability [5]	inhibition [6]	RAM network inhibition [7]
CCCCCOC(=O)c1[nH]c2c(c1C)C(=O)CC(c1ccco1)C2 (configuration not stated)	-15%	-3.28%	-5.25%	14.5% (active)	16.3% (active)	0.18%	-0.31%
COc1ccc(-c2cc(N)n(S(=O)(=O)Cc3ccccc3)n2)c(OC)c1	-2.75%	-12.7%	0.27%	101%	96.8%	2.42%	5.13%
COc1ccccc1C1CC(=O)NC(SCC(=O)Nc2ccccc2)=C1C#N (configuration not stated)	4.78%	-11.8%	1.09%	93.2%	88.2%	3.57%	1.38%
COC(=O)CC1SC(=O)NC1=Nc1ccccc1 (configuration not stated)	-7.63%	-0.1%	0.96%	106%	89.1%	1.42%	4.94%
CN(Cc1ccccc1)C(=O)CCn1c(=O)oc2ccccc21	2.31%	-0.265%	-1.33%	101%	99.2%	1.41%	1.99%
COc1ccc(C)c2sc(=NC(=O)C(C)C)n(C)c12	-6.53%	2.31%	-3.89%	90%	92.4%	3.1%	6.3%
CN1CCN(c2nc3c(c(=O)n(C)c(=O)n3C)n2CCSc2nc3ccccc3s2)CC1	-5.4%	-16.2%	-3.94%	100%	96.1%	1.37%	3.29%
COc1ccccc1C(=O)n1nc(C)cc1C	-3.16%	-0.83%	0.58%	92%	95.8%	-0.645%	3.78%
COC(=O)c1cn(NC(=O)c2ccncc2)c(=O)c2ccccc12	-0.73%	-19.7%	-1.43%	98.3%	94.9%	0.87%	2.53%
CCN(c1ccccc1)c1cc(C)nc2nc(C)nn12	-17%	-3.25%	-3.84%	106%	96.7%	1.6%	4.74%
COc1ccccc1S(=O)(=O)Cc1ccc(C(=O)NCc2ccc3c(c2)OCO3)o1	-4.21%	-26.9%	-2.83%	91.9%	87.4%	1.9%	6.73%
O=C(Cn1cnc2c(nnn2-c2ccccc2)c1=O)NCCc1ccccc1	-0.435%	-10.4%	-1.04%	105%	100%	0.75%	3.12%
CC(=O)Nc1ccc(NC(=O)c2oc3cc(C)c(C)cc3c2C)cc1	-7.1%	-17%	-0.82%	104%	96.4%	2.38%	5.95%
COc1ccc(S(=O)(=O)Cc2ccc(C(=O)N3CCN(c4cccc(C)c4C)CC3)o2)cc1	-1.63%	-1.19%	-5.44%	13% (active)	17.6% (active)	1.52%	3.74%
COc1ccccc1N1CCN(C(=O)c2cc3cc(Br)ccc3oc2=O)CC1	2.45%	-11.9%	-0.94%	110%	94.1%	2.47%	1.96%
Cc1cc(S(=O)(=O)N2CCN(Cc3ccccc3)CC2)c(C)s1	-11.6%	0.51%	-1.58%	77.1%	81.1%	1.35%	4.48%
Cc1cc(NS(=O)(=O)c2ccc(NC(=O)Nc3ccccc3)cc2)no1	4.26%	-7.87%	1.41%	101%	103%	1.92%	1.02%
C=CCn1c(C)nc2c(c1=O)c1nc3ccccc3nc1n2-c1ccc(C)cc1	-4.19%	-2.97%	-1.62%	92.3%	82.2%	1.32%	4.86%

Compound	growth inhibition [1]	growth inhibition [2]	viability increase [3]	viability [4]	viability [5]	inhibition [6]	RAM network inhibition [7]
O=C(O)CSc1cccc2cccc(C(=O)O)c12	-0.49%	4.41%	-2.27%	105%	101%	1.54%	1.15%
CCN=C(NCC)SC1CC(=O)N(c2cccc(OC)c2)C1=O (configuration not stated)	5.98%	1.56%	-1.43%	101%	94.6%	0.04%	7.47%
COC(=O)c1ccc(N2C(=O)CC(Sc3n[nH]c(C)n3)C2=O)cc1 (configuration not stated)	38.2% (active)	19%	1.12%	96.6%	93.2%	1.42%	2.32%
CCOC(=O)c1nnn(-c2nonc2N)c1COc1ccccc1	-15.7%	-5.9%	-2.43%	89.5%	87.4%	0.05%	3.66%
Cc1ccc(-c2nn(-c3ccccc3)cc2C(=O)N2CCOCC2)cc1	-8.14%	-8.34%	-2.21%	97.5%	89%	0.805%	12.4%
CC(=O)N1CCC(Nc2ccc(C)cc2)CC1	-15.6%	-9.18%	0.99%	101%	97.3%	-0.41%	1.48%
Nc1cc(-c2cccc(F)c2)nn1S(=O)(=O)c1cccc2nsnc12	-5.94%	-7.52%	-2.16%	68.5%	65.7%	2.71%	0.98%
Cn1c(C(=O)NCc2cccs2)cc2c(=O)n(C)c3ccccc3c21	-0.025%	-1.79%	-3.65%	98.9%	98.1%	2.62%	1.75%
O=C(C1CCN(S(=O)(=O)c2cccc3cccnc23)CC1)N1CCCC1	11.8%	7.97%	-3.23%	97%	87.9%	1.52%	0.06%
CCc1cc(C(=O)Nc2ccccc2)cs1	-8.2%	4.65%	-0.18%	82.8%	90.9%	2.13%	-2.13%
CCOc1ccc(C2C(C(=O)Nc3ccc(F)cc3)=C(C)Nc3nc(CCCO)nn32)cc1 (configuration not stated)	-12.5%	12.8%	-0.6%	96.6%	91.5%	0.87%	1.21%
CCOc1ccc(C2CC(c3ccc(OC)c(OC)c3)n3nc(N)nc3N2)cc1 (configuration not stated)	2.68%	5.4%	0.31%	101%	92.7%	2.06%	5.15%
CCOC(=O)c1ccc(N=c2sc(C(=O)OC)cc(=O)n2CCCN2CCOCC2)cc1	-4.99%	-3.88%	-8.16%	57.4%	52.6%	2.12%	2.6%
O=C1CC(c2cccs2)CC(O)=C1C=NCCN1CCNCC1 (configuration not stated)	-11.8%	-6.3%	-0.54%	98.9%	97.2%	0.995%	-0.42%
Cc1oc2cc(O)ccc2c(=O)c1N1C(=O)c2ccccc2C1=O	-5.69%	0.06%	1.85%	98.2%	99.8%	1.11%	1.15%
O=C(NCCc1ccc(S(=O)(=O)N2CCCC2)cc1)c1cccs1	2.67%	7.14%	-1.73%	93.4%	90.2%	0.545%	6.32%
CC(=NCc1cccnc1)C1=C(O)c2ccccc2C1=O	-0.03%	9.76%	-0.85%	97.2%	96.4%	0.665%	-0.3%
O=C(CN1CCN(Cc2ccccc2F)C1=O)NCCN1CCOCC1	-2.78%	5.44%	-0.58%	109%	99.5%	1.27%	1.5%
